In brackets after ≈: the same amount, converted by molar mass.
What was measured:
Staphylococcus aureus [1] = experiment: Ratio of MIC for Staphylococcus aureus ATCC 29213 after and before 15 serial passages; format: functional
Staphylococcus aureus [2] = experiment: Antibacterial activity against methicillin-resistant Staphylococcus aureus DM 21455 after 24 hrs by two fold dilution assay; format: functional; settings: DM 21455, 24 h
In short: (§1)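 CLSI broth macrodilution in cation-adjusted Mueller-Hinton broth. Compounds were dissolved in DMF and diluted in PBS to a 1000 µg/mL stock, then serially 2-fold diluted in CA-MHB. The inoculum came from colonies on 18-20 h TSA plates (direct colony suspension), adjusted to ~5×10^5 CFU/mL. Incubation was 24 h at 35 °C. MIC is the lowest concentration with no visible growth versus control. Biological replicates.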

Staphylococcus aureus [3] = experiment: Antibacterial activity against Staphylococcus aureus DM 4001R after 24 hrs by two fold dilution assay; format: functional; in short: as §1
Staphylococcus aureus [4] = experiment: Antibacterial activity against methicillin-resistant Staphylococcus aureus DM 9808R after 24 hrs by two fold dilution assay; format: functional; in short: as §1
Bacillus cereus = experiment: Antibacterial activity against Bacillus cereus ATCC 11778 after 24 hrs by two fold dilution assay; format: functional; settings: ATCC 11778, 24 h
In short: (§2)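 Broth macro-dilution per CLSI in cation-adjusted Mueller-Hinton broth; compounds dissolved in DMF, diluted in PBS to 1000 µg/mL stock, then serial 2-fold dilutions in CA-MHB in tubes. Inoculum from 18-20 h TSA colonies (direct colony suspension), adjusted to about 5× 10^5 CFU/mL. MIC read after 24 h at 35 °C as lowest concentration with no visible growth; biological replicates.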

Staphylococcus aureus [5] = experiment: Antibacterial activity against Staphylococcus aureus ATCC 29213 infected in C57BL6 mouse cornea assessed as decrease in number of viable bacteria at 0.5% administered topically at 2 hrs interval for 4 times starting on day 1 post infection measured post last dose relative to control; format: functional
[6] = Selectivity index, ratio of HC50 for New Zealand White rabbit RBC to MIC for Staphylococcus aureus DM 4001R
In short: (§3)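 Ratio of HC50 to MIC. For HC50, fresh New Zealand White rabbit RBCs were pelleted (3000 rpm, 10 min), washed twice in PBS and mixed with serially diluted compounds (in DMF or PBS) at a final 4% v/v. After 60 min at 37 °C and centrifugation, supernatant absorbance was read at 576 nm. % hemolysis was normalised to 2% Triton X-100 (positive) and PBS/DMF (negative). MIC came from CA-MHB broth macrodilution, 24 h at 35 °C.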

[7] = Selectivity index, ratio of HC50 for New Zealand White rabbit RBC to MIC for methicillin-resistant Staphylococcus aureus DM 21455; in short: as §3
[8] = Selectivity index, ratio of HC50 for New Zealand White rabbit RBC to MIC for Bacillus cereus ATCC 11778; in short: as §3
[9] = Selectivity index, ratio of HC50 for New Zealand White rabbit RBC to MIC for methicillin-resistant Staphylococcus aureus DM 9808R; in short: as §3
Staphylococcus aureus [10] = experiment: Antibacterial activity against methicillin-resistant Staphylococcus aureus ATCC 43300 after 24 hrs by two fold dilution assay; format: functional; settings: ATCC 43300, 24 h; in short: as §1
Staphylococcus aureus [11] = experiment: Antibacterial activity against methicillin-resistant Staphylococcus aureus DB6506 after 24 hrs by two fold dilution assay; format: functional; settings: DB6506, 24 h; in short: as §1
Staphylococcus aureus [12] = experiment: Antibacterial activity against methicillin-sensitive Staphylococcus aureus DM4400R after 24 hrs by two fold dilution assay; format: functional; in short: as §1
Enterococcus faecalis = experiment: Antibacterial activity against Enterococcus faecalis ATCC 29212 after 24 hrs by two fold dilution assay; format: functional; settings: ATCC 29212, 24 h; in short: as §2
Staphylococcus aureus [13] = experiment: Antibacterial activity against methicillin-sensitive Staphylococcus aureus DM4583R after 24 hrs by two fold dilution assay; format: functional; in short: as §1
Staphylococcus aureus [14] = experiment: Antibacterial activity against methicillin-sensitive Staphylococcus aureus ATCC 29213 after 24 hrs by two fold dilution assay; format: functional; settings: ATCC 29213, 24 h; in short: as §1
Enterococcus faecium [15] = experiment: Antibacterial activity against vancomycin A-resistant Enterococcus faecium VRE 1008 after 24 hrs by two fold dilution assay; format: functional; settings: VRE 1008, 24 h; in short: as §1
Enterococcus hirae = experiment: Antibacterial activity against Enterococcus hirae ATCC 9790 after 24 hrs by two fold dilution assay; format: functional; settings: ATCC 9790, 24 h; in short: as §2
Enterococcus faecium [16] = experiment: Antibacterial activity against vancomycin A-resistant Enterococcus faecium VRE 1006 after 24 hrs by two fold dilution assay; format: functional; settings: VRE 1006, 24 h; in short: as §1
Staphylococcus aureus [17] = experiment: Antibacterial activity against methicillin-sensitive Staphylococcus aureus DM4299 after 24 hrs by two fold dilution assay; format: functional; settings: DM4299, 24 h; in short: as §1
Staphylococcus aureus [18] = experiment: Antibacterial activity against methicillin-resistant Staphylococcus aureus ATCC 700699 after 24 hrs by two fold dilution assay; format: functional; settings: Mu50, 24 h; in short: as §1
Staphylococcus aureus [19] = experiment: Antibacterial activity against methicillin-sensitive Staphylococcus aureus ATCC 6538 after 24 hrs by two fold dilution assay; format: functional; settings: ATCC 6538, 24 h; in short: as §1
Staphylococcus aureus [20] = experiment: Antibacterial activity against methicillin-resistant Staphylococcus aureus DB57964 after 24 hrs by two fold dilution assay; format: functional; settings: DB57964, 24 h; in short: as §1
Staphylococcus aureus [21] = experiment: Antibacterial activity against methicillin-resistant Staphylococcus aureus ATCC BAA-38 after 24 hrs by two fold dilution assay; format: functional; settings: ATCC BAA-38, 24 h; in short: as §1
Enterococcus faecium [22] = experiment: Antibacterial activity against vancomycin A-resistant Enterococcus faecium VRE 1007 after 24 hrs by two fold dilution assay; format: functional; settings: VRE 1007, 24 h; in short: as §1
Staphylococcus aureus [23] = experiment: Antibacterial activity against methicillin-resistant Staphylococcus aureus DB68004 after 24 hrs by two fold dilution assay; format: functional; settings: DB68004, 24 h; in short: as §1
Staphylococcus aureus [24] = experiment: Antibacterial activity against methicillin-sensitive Staphylococcus aureus ATCC 29737 after 24 hrs by two fold dilution assay; format: functional; settings: ATCC 29737, 24 h; in short: as §1

Compound: CCn1cc(C(=O)O)c(=O)c2cc(F)c(N3CCNCC3)cc21 [NORFLOXACIN]
- Ratio (Staphylococcus aureus [1]): 128

Compound: CCCCN(CCCC)CCCNC(=O)COc1cc(OCC=C(C)C)cc2oc3cc(OCC=C(C)C)cc(OCC(=O)NCCCN(CCCC)CCCC)c3c(=O)c12
- MIC (Staphylococcus aureus [2]): 3.13 µg/mL (≈ 3.69 µM)
- MIC (Staphylococcus aureus [3]): 3.13 µg/mL (≈ 3.69 µM)
- MIC (Staphylococcus aureus [4]): 3.13 µg/mL (≈ 3.69 µM)
- MIC (Bacillus cereus): 6.25 µg/mL (≈ 7.36 µM)

Compound: C[C@H]1COc2c(N3CCN(C)CC3)c(F)cc3c(=O)c(C(=O)O)cn1c23.C[C@H]1COc2c(N3CCN(C)CC3)c(F)cc3c(=O)c(C(=O)O)cn1c23.O [LEVOFLOXACIN]
- Activity (Staphylococcus aureus [5]): 99.2%

Compound: CCCOc1cc(OCC(=O)N[C@@H](CCCNC(=N)N)C(=O)OC)c2c(=O)c3c(OCC(=O)N[C@@H](CCCNC(=N)N)C(=O)OC)cc(OCCC)cc3oc2c1
- MIC (Staphylococcus aureus [2]): 12.5 µg/mL (≈ 15.6 µM)
- MIC (Staphylococcus aureus [3]): 12.5 µg/mL (≈ 15.6 µM)
- MIC (Staphylococcus aureus [4]): 12.5 µg/mL (≈ 15.6 µM)
- MIC (Bacillus cereus): 25 µg/mL (≈ 31.2 µM)

Compound: COC(=O)[C@H](CCCNC(=N)N)NC(=O)COc1cc(OCC=C(C)C)cc2oc3cc(OCC=C(C)C)cc(OCC=C(C)C)c3c(=O)c12
- MIC (Staphylococcus aureus [2]): 0.78 µg/mL (≈ 1.13 µM)
- MIC (Staphylococcus aureus [3]): 1.56 µg/mL (≈ 2.25 µM)
- Selectivity Index [6]: 21 to 42
- Selectivity Index [7]: 21 to 42
- Selectivity Index [8]: 21 to 42
- MIC (Staphylococcus aureus [4]): 1.56 µg/mL (≈ 2.25 µM)
- Selectivity Index [9]: 21 to 42
- MIC (Bacillus cereus): 1.56 µg/mL (≈ 2.25 µM)

Compound: CN[C@H](CC(C)C)C(=O)N[C@H]1C(=O)N[C@@H](CC(N)=O)C(=O)N[C@H]2C(=O)N[C@H]3C(=O)N[C@H](C(=O)N[C@H](C(=O)O)c4cc(O)cc(O)c4-c4cc3ccc4O)[C@H](O)c3ccc(c(Cl)c3)Oc3cc2cc(c3O[C@@H]2O[C@H](CO)[C@@H](O)[C@H](O)[C@H]2O[C@H]2C[C@](C)(N)[C@H](O)[C@H](C)O2)Oc2ccc(cc2Cl)[C@H]1O [VANCOMYCIN]
- MIC (Staphylococcus aureus [2]): 1.56 µg/mL (≈ 1.08 µM)
- MIC (Staphylococcus aureus [10]): 0.78 µg/mL (≈ 0.538 µM)
- MIC (Staphylococcus aureus [11]): 0.78 µg/mL (≈ 0.538 µM)
- MIC (Staphylococcus aureus [3]): 1.56 µg/mL (≈ 1.08 µM)
- MIC (Staphylococcus aureus [12]): 0.78 µg/mL (≈ 0.538 µM)
- MIC (Enterococcus faecalis): 1.56 µg/mL (≈ 1.08 µM)
- MIC (Staphylococcus aureus [13]): 1.56 µg/mL (≈ 1.08 µM)
- MIC (Staphylococcus aureus [14]): 1.56 µg/mL (≈ 1.08 µM)
- MIC (Enterococcus faecium [15]): > 50 µg/mL
- MIC (Enterococcus hirae): 0.78 µg/mL (≈ 0.538 µM)
- MIC (Enterococcus faecium [16]): > 50 µg/mL
- MIC (Staphylococcus aureus [4]): 3.13 µg/mL (≈ 2.16 µM)
- MIC (Staphylococcus aureus [17]): 1.56 µg/mL (≈ 1.08 µM)
- MIC (Staphylococcus aureus [18]): 1.56 µg/mL (≈ 1.08 µM)
- MIC (Staphylococcus aureus [19]): 0.78 µg/mL (≈ 0.538 µM)
- MIC (Staphylococcus aureus [20]): 0.78 µg/mL (≈ 0.538 µM)
- MIC (Staphylococcus aureus [21]): 1.56 µg/mL (≈ 1.08 µM)
- MIC (Enterococcus faecium [22]): > 50 µg/mL
- MIC (Staphylococcus aureus [23]): 1.56 µg/mL (≈ 1.08 µM)
- MIC (Bacillus cereus): 1.56 µg/mL (≈ 1.08 µM)
- MIC (Staphylococcus aureus [24]): 0.78 µg/mL (≈ 0.538 µM)

Compound: COc1c(N2CCNC(C)C2)c(F)cc2c(=O)c(C(=O)O)cn(C3CC3)c12 (centres undefined) [GATIFLOXACIN]
- Ratio (Staphylococcus aureus [1]): 64

Compound: COC(=O)[C@H](CCCNC(=N)N)NC(=O)[C@H](CCCNC(=N)N)NC(=O)COc1cc(OC/C=C(\C)CCC=C(C)C)cc2oc3cc(OC/C=C(\C)CCC=C(C)C)cc(OCC(=O)N[C@@H](CCCNC(=N)N)C(=O)N[C@@H](CCCNC(=N)N)C(=O)OC)c3c(=O)c12
- MIC (Staphylococcus aureus [2]): 25 µg/mL (≈ 19.2 µM)
- MIC (Staphylococcus aureus [3]): 25 µg/mL (≈ 19.2 µM)
- MIC (Staphylococcus aureus [4]): 25 µg/mL (≈ 19.2 µM)
- MIC (Bacillus cereus): 25 µg/mL (≈ 19.2 µM)
